Test results from article PMC5060091 (ChemMedChem, 2016).
Converted amounts (≈) assume the structure as drawn. Read-outs that look alike come from different tables or passages of the source. Values belong to the compound of their own block, whether it stands above or below them.

Assays:
[1] = system: C. albicans ATCC 90819(R); assay: MIC, broth dilution, strain D; format: cell-based, Candida albicans; details: Candida albicans
Procedure, shortened: (§1)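 Broth dilution MIC assay on the Candida panel: C. albicans strains A–G, C. glabrata (H), C. krusei (I) and C. parapsilosis (J). Test compounds were delivered in DMSO, with DMSO kept below 1% in the assay. The MIC is reported in µg/mL, with µM in parentheses. Reference antifungals (a polyene and four azoles) were run alongside.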

[2] = system: Candida and Aspergillus strains; assay: MIC against whole panel of fungal strains; format: cell-based; details: read-out: MIC values against the panel of fungal strains
Procedure, shortened: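 Whole-cell broth dilution MIC across Candida strains A–J and three Aspergillus strains: A. flavus ATCC MYA-3631, A. nidulans ATCC 38163 and A. terreus ATCC MYA-3633. Aspergillus was tested as freshly harvested spores. DMSO was below 1% in the assay. Values are given in µg/mL (and µM), with a polyene and four azoles as reference agents.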

[3] = system: C. albicans ATCC MYA-1003(R); assay: MIC, broth dilution, strain G; format: cell-based, Candida albicans; details: Candida albicans
Procedure, shortened: as §1

[4] = system: Aspergillus terreus ATCC MYA-3633; assay: MIC, broth dilution, strain M; format: cell-based; details: Aspergillus terreus
[5] = system: C. albicans ATCC 64124 (strain B); assay: Time-kill assay; format: cell-based, Candida albicans
[6] = system: C. albicans ATCC MYA-1237(R); assay: MIC, broth dilution, strain F; format: cell-based, Candida albicans; details: Candida albicans
Procedure, shortened: as §1

C. albicans ATCC 64124 [7] = assay: MIC, broth dilution, strain B; format: cell-based, Candida albicans; details: Candida albicans
Procedure, shortened: as §1

[8] = system: Candida albicans ATCC 10231; assay: MIC, broth dilution, strain A; format: cell-based; details: Candida albicans
Procedure, shortened: as §1

[9] = system: C. albicans ATCC MYA-2876(S); assay: MIC, broth dilution, strain C; format: cell-based, Candida albicans; details: Candida albicans
Procedure, shortened: as §1

[10] = system: C. albicans ATCC MYA-2310(S); assay: MIC, broth dilution, strain E; format: cell-based, Candida albicans; details: Candida albicans
Procedure, shortened: as §1

[11] = system: C. albicans ATCC 90819(R); details: strain D; azoles; previously reported; cited from earlier work
[12] = system: C. albicans ATCC MYA-2876(S); details: strain C; azoles; previously reported; cited from earlier work
[13] = system: C. albicans ATCC MYA-2310(S); details: strain E; azoles; previously reported; cited from earlier work
C. albicans ATCC 64124 [14] = details: strain B; azoles; previously reported; cited from earlier work
[15] = system: C. albicans ATCC 10231 (strain A); assay: ROS induction assay; format: cell-based, Candida albicans; details: 1× and 2× MIC, 1-h treatment; H2O2 1 mM
Procedure, shortened: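 C. albicans ATCC 10231 cells were incubated 1 h at 37 °C with test compound at 1× or 2× MIC, with no drug (negative control), or with 1 mM H₂O₂ (positive control). DCFH-DA (40 µg/mL) was then added. ROS were detected and imaged by fluorescence microscopy.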

[16] = read-out: MIC (MIC-0) in µM (parentheses)

MIC ([1]; ATCC90819, read-out: MIC (MIC-0)): 0.98 µg/mL | MIC ([1]; ATCC90819, read-out: MIC (MIC-0) in µM (parentheses)): 1.06 µM | MIC [2]: 0.98 to 15.6 µg/mL (≈ 1.06 to […] µM) | MIC ([3]; read-out: MIC (MIC-0)): 3.9 µg/mL | MIC [3, 16]: 4.22 µM | MIC ([4]; read-out: MIC (MIC-0)): 3.9 µg/mL | MIC [4, 16]: 4.22 µM | MIC ([6]; read-out: MIC (MIC-0)): 3.9 µg/mL | MIC [6, 16]: 4.22 µM | MIC (C. albicans ATCC 64124 [7]; ATCC64124, read-out: MIC (MIC-0)): 3.9 µg/mL | MIC (C. albicans ATCC 64124 [7]; ATCC64124, read-out: MIC (MIC-0) in µM (parentheses)): 4.22 µM | MIC ([8]; ATCC10231, read-out: MIC (MIC-0)): 3.9 µg/mL | MIC ([8]; ATCC10231, read-out: MIC (MIC-0) in µM (parentheses)): 4.22 µM | MIC ([9]; read-out: MIC (MIC-0)): 1.95 µg/mL | MIC [9, 16]: 2.11 µM | MIC ([10]; read-out: MIC (MIC-0)): 1.95 µg/mL | MIC [10, 16]: 2.11 µM
SMILES: C[C@@H]1[C@H](O)[C@@H](C)/C=C/C=C/C=C/C=C/C=C/C=C/C=C/[C@H](O[C@@H]2O[C@H](C)[C@@H](O)[C@H](N)[C@@H]2O)C[C@@H]2O[C@](O)(C[C@@H](O)C[C@@H](O)[C@H](O)CC[C@@H](O)C[C@@H](O)CC(=O)O[C@H]1C)C[C@H](O)[C@H]2C(=O)O [AmB, amphotericin B]
time from which completely fungicidal ([5]; 2× MIC): 6 h | time-kill effect ([5]; 2× MIC (1 25, 2a 25, 3a 0.78, AmB 7.8 µg/mL)): completely fungicidal

SMILES: OC(Cn1cncn1)(Cn1cncn1)c1ccc(F)cc1F [FLC, fluconazole]
MIC (MIC-2) [11]: > 125 µg/mL | MIC (MIC-2) in µM (parentheses) [11]: > 408 µM | MIC (MIC-2) [12]: 15.6 µg/mL (≈ 50.9 µM) | MIC (MIC-2) in µM (parentheses) [12]: 51.0 µM (≈ 15.6 µg/mL) | MIC (MIC-2) [13]: > 125 µg/mL | MIC (MIC-2) in µM (parentheses) [13]: > 408 µM | MIC (MIC-2) (C. albicans ATCC 64124 [14]): > 125 µg/mL | MIC (MIC-2) in µM (parentheses) (C. albicans ATCC 64124 [14]): > 408 µM

SMILES: OO [H2O2]
ROS induction (DCFH-DA fluorescence) [15]: highly fluorescent
